From PMC3461162 (British Journal of Cancer, 2012)
“Also recorded” adds a separate entry of the source.

Experiments:
Type in all cases: in vivo, human
[1] = system: tumour glucose uptake; test: Metabolic response by FDG-PET; conditions: day 35
Method in brief: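 FDG-PET was done at screening in solid-tumour patients with RECIST-measurable lesions and in all lymphoma patients. Percentage change in SUVmax from baseline was calculated. Metabolic response was defined as an SUVmax decrease >25% per EORTC criteria.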

[2] = system: advanced solid tumours or lymphomas; test: Tumour response by RECIST v1.0
Method in brief: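 Patients got a single oral dose on day 1, then continuous twice-daily dosing until disease progression or unmanageable toxicity. Baseline RECIST assessment used CT or MRI of chest, abdomen and pelvis before treatment, repeated every 8 weeks.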

[3] = system: phosphorylation levels of 4E-BP1 on threonine^37/46 in peripheral blood mononuclear cells (PBMCs); test: 4E-BP1 phosphorylation in PBMCs; conditions: 2 h post dose, MTD cohort (90 mg)
Method in brief: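 Adult patients with refractory advanced solid tumours or lymphoma got one oral dose on day 1, then continuous twice-daily dosing from one week later. They fasted at least 1 h before and after each dose. PBMCs were taken pre-dose and 2, 8 and 24 h post dose on day 1. Antibodies to the phosphorylated forms were used: AKT Ser473 by mesoscale detection, 4E-BP1 Thr37/46 by FACS.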

[4] = Plasma pharmacokinetics, non-compartmental analysis; conditions: for Dose proportionality of exposure: BID dosing; for AUC(0-t) / AUC / Cmax / Vd/F / half-life / Tmax: human, plasma, oral; for AUC(0-t): AUC0–12, Gmean (range); for Vd/F: Vss/F, Amean (range)
[5] = following BID dosing, 10 mg BID solution
[6] = following BID dosing, 20 mg BID solution
[7] = following BID dosing, 40 mg BID solution
[8] = following BID dosing, 40 mg BID tablet
[9] = following BID dosing, 60 mg BID tablet
[10] = following BID dosing, 90 mg BID tablet
[11] = following BID dosing, 120 mg BID tablet
[12] = 10 mg, single dose, 10 mg solution (n=5)
[13] = 20 mg, single dose, 20 mg solution (n=3)
[14] = 40 mg, single dose, 40 mg solution (n=6)

With `COc1ccc(-c2ccc3c(N4CCOC[C@@H]4C)nc(N4CCOC[C@@H]4C)nc3n2)cc1CO` [AZD8055] the “Patients with partial metabolic response by FDG-PET (decrease in SUVmax>25%)” value (“Patients … (decrease in SUVmax>25%)” for short) ([1]; 40 mg tablet BID) was 2/5, the “Patients … (decrease in SUVmax>25%)” value ([1]; 60 mg BID) was 2/5 and the “Patients … (decrease in SUVmax>25%)” value ([1]; 90 mg BID) was 1/7. The “Patients … (decrease in SUVmax>25%)” value ([1]; 120 mg BID) was 3/9, the “Patients with stable disease for ⩾4 months” value (“Patients with stable disease” below) ([2]; 10 mg BID) was 1/5 and the “Patients with stable disease” value ([2]; 60 mg BID) was 1/7. The “Patients with stable disease” value ([2]; 90 mg BID) was 1/11, the “Patients with stable disease” value ([2]; all cohorts) was “Seven” and the “RECIST complete or partial responses” value ([2]; all cohorts) was “no RECIST responses were seen; also recorded: No complete or partial responses were observed”. The “Duration of stable disease, range” value ([2]; seven patients with stable disease for ⩾4 months) was 115 to 398 days, the “Patients with transient decrease in p4E-BP1 in PBMC” value [3] was 2/5 and the “Dose proportionality of exposure” value ([4]; solution formulation (10–40 mg)) was “proportional increase in exposure”. The “Dose proportionality of exposure” value ([4]; tablet formulation (40–120 mg)) was “greater than proportional increase with increasing dose”, the “CLss/F, Amean (n) (range)” value [4, 5] was 439 (4) (352–521) l h^−1 and the “Cmin ss, Gmean (n) (range)” value [4, 5] was 0.114 (3) (0.057–0.189) ng ml^−1. The “T c (temporal change, linearity factor), Gmean (n) (range)” value [4, 5] was 1.03 (4) (0.839–1.48), the “CLss/F, range only (Amean NC, n=2)” value [4, 6] was “NC (2) (268–426) l h^−1” and the “Cmin ss, range only (Gmean NC, n=1)” value [4, 6] was “NC (1) (0.228–0.228) ng ml^−1”. The “T c (temporal change, linearity factor), range only (Gmean NC, n=2)” value [4, 6] was “NC (2) (1.61–2.07)”, the “CLss/F, Amean (n) (range)” value [4, 7] was 369 (6) (278–492) l h^−1 and the “Cmin ss, Gmean (n) (range)” value [4, 7] was 0.370 (5) (0.162–0.821) ng ml^−1. The “T c (temporal change, linearity factor), Gmean (n) (range)” value [4, 7] was 1.10 (6) (0.539–1.65), the “CLss/F, Amean (n) (range)” value [4, 8] was 465 (5) (148–906) l h^−1 and the “Cmin ss, Gmean (n) (range)” value [4, 8] was 0.959 (5) (0.294–2.71) ng ml^−1. For the same molecule, the “T c (temporal change, linearity factor), Gmean (n) (range)” value [4, 8] was 0.806 (5) (0.444–1.13), the “CLss/F, Amean (n) (range)” value [4, 9] was 483 (6) (92.9–1250) l h^−1 and the “T c (temporal change, linearity factor), Gmean (n) (range)” value [4, 9] was 1.30 (6) (0.525–2.50). For the same molecule, the “CLss/F, Amean (n) (range)” value [4, 10] was 856 (4) (457–1630) l h^−1, the “Cmin ss, Gmean (n) (range)” value [4, 10] was 0.543 (5) (0.177–3.18) ng ml^−1 and the “T c (temporal change, linearity factor), Gmean (n) (range)” value [4, 10] was 1.18 (4) (0.831–1.69). The “CLss/F, Amean (n) (range)” value [4, 11] was 283 (7) (68.2–494) l h^−1, the “Cmin ss, Gmean (n) (range)” value [4, 11] was 3.54 (5) (1.40–41.1) ng ml^−1 and the “T c (temporal change, linearity factor), Gmean (n) (range)” value [4, 11] was 1.81 (7) (1.09–3.50). It also gave an AUC(0-t) [4, 12] of 24.1 ng·h/mL, an AUC ([4]; 10 mg, AUC, Gmean (range), single dose, 10 mg solution (n=5)) of 24.5 ng·h/mL and an AUC ([4]; 10 mg, AUCss, Gmean (n) (range), following BID dosing, 10 mg BID solution) of 23 ng·h/mL. For the same molecule, the Cmax ([4]; 10 mg, Cmax ss, Gmean (n) (range), following BID dosing, 10 mg BID solution) was 17.3 ng/mL, the Cmax ([4]; 10 mg, Cmax, Gmean (range), single dose, 10 mg solution (n=5)) was 16.8 ng/mL and the Vd/F [4, 12] was 884 L. It also gave a half-life ([4]; 10 mg, t1/2, Amean (range), single dose, 10 mg solution (n=5)) of 2.43 h, a half-life ([4]; 10 mg, t1/2 ss, Amean (n) (range), following BID dosing, 10 mg BID solution) of 2.82 h and a Tmax ([4]; 10 mg, tmax ss, Median (n) (range), following BID dosing, 10 mg BID solution) of 0.5 h. For the same molecule, the Tmax ([4]; 10 mg, tmax, Median (range), single dose, 10 mg solution (n=5)) was 0.5 h, the AUC(0-t) [4, 13] was 43.3 ng·h/mL and the AUC ([4]; 20 mg, AUC, Gmean (range), single dose, 20 mg solution (n=3)) was 43.7 ng·h/mL. It also gave a Cmax ([4]; 20 mg, Cmax, Gmean (range), single dose, 20 mg solution (n=3)) of 27 ng/mL, a Vd/F [4, 13] of 1050 L and a half-life ([4]; 20 mg, t1/2, Amean (range), single dose, 20 mg solution (n=3)) of 1.86 h. For the same molecule, the Tmax ([4]; 20 mg, tmax, Median (range), single dose, 20 mg solution (n=3)) was 0.5 h, the AUC(0-t) [4, 14] was 99.4 ng·h/mL and the AUC(0-t) ([4]; 40 mg, single dose, 40 mg tablet (n=7)) was 124 ng·h/mL. For the same molecule, the AUC ([4]; 40 mg, AUC, Gmean (range), single dose, 40 mg solution (n=6)) was 101 ng·h/mL, the AUC ([4]; 40 mg, AUC, Gmean (range), single dose, 40 mg tablet (n=7)) was 127 ng·h/mL and the AUC ([4]; 40 mg, AUCss, Gmean (n) (range), following BID dosing, 40 mg BID solution) was 111 ng·h/mL. It also gave an AUC ([4]; 40 mg, AUCss, Gmean (n) (range), following BID dosing, 40 mg BID tablet) of 101 ng·h/mL, a Cmax ([4]; 40 mg, Cmax ss, Gmean (n) (range), following BID dosing, 40 mg BID solution) of 61.9 ng/mL and a Cmax ([4]; 40 mg, Cmax ss, Gmean (n) (range), following BID dosing, 40 mg BID tablet) of 46.1 ng/mL. The Cmax ([4]; 40 mg, Cmax, Gmean (range), single dose, 40 mg solution (n=6)) was 70.9 ng/mL, the Cmax ([4]; 40 mg, Cmax, Gmean (range), single dose, 40 mg tablet (n=7)) was 72.3 ng/mL and the Vd/F [4, 14] was 840 L.
